How the values were obtained:
Leishmania donovani = assay: Antileishmanial activity against Leishmania donovani LD-1S/MHOM/SD/00-strain 1S amastigotes; type: functional, organism-based
How it was run: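 Axenic (cell-free) L. donovani amastigotes; parasite growth and survival read with PicoGreen. Single-concentration screen at 10 μg/mL in duplicate, expressed as % growth versus control; samples at ≤50% growth then tested at […], 0.08, 0.4, 2 and 10 μg/mL to derive IC50. Amphotericin B positive control.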

Plasmodium falciparum = assay: Antimalarial activity against Plasmodium falciparum; type: functional, organism-based
How it was run: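 Run per the authors' earlier protocol with chloroquine as positive control; duplicate wells at 10, 2, 0.4, 0.08 and 0.016 μg/mL.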

Trypanosoma cruzi = assay: Antitrypanosomal activity against Trypanosoma cruzi; type: functional, organism-based
How it was run: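 Buckner et al. protocol with nifurtimox as positive control; tested in duplicate at 10, 2, 0.4, 0.08 and 0.016 μg/mL.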

Vero = assay: Cytotoxicity against african green monkey Vero cells by MTT assay; type: cell-based; details: Chlorocebus sabaeus
[1] = Therapeutic index, ratio of IC50 for african green monkey Vero cells to IC50 for Leishmania donovani LD-1S/MHOM/SD/00-strain 1S amastigotes; type: cell-based; details: read-out: Ratio IC50
How it was run: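 Therapeutic window calculated as Vero-cell IC50 (MTT cytotoxicity) divided by IC50 against axenic L. donovani amastigotes (PicoGreen growth/survival assay).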

[2] = Leishmania donovani, 1S, read-out: IC50

SMILES | IC50 (Plasmodium falciparum) | IC50 (Trypanosoma cruzi) | IC50 (Leishmania donovani; [2]) | IC50 (Vero) | selectivity ratio [1] | IC50 (Leishmania donovani)
Oc1cccc2c1[C@@H](O)CCC21Oc2cccc3cccc(c23)O1 | > 10 µM | 26.5 µM | 8.4 µM | 150 µM | 18 | 
COc1cc2c(c(OC)c1)C(C)=[N+](c1ccc(OC)c3c(OC)cc(C)cc13)[C@@H](C)C2.O=C([O-])C(F)(F)F [ANCISANCISTROCLADINIUM A] |  |  | 0.722 mg/L |  |  | 
O=C1C=CC(=O)C2=C1[C@@H](O)CCC21Oc2cccc3cccc(c23)O1 | > 10 µM | > 10 µM | 0.62 µM | 152 µM | 245 | 
COc1cc2c(c(OC)c1)C(C)=[N+](c1ccc3cc(C)cc(OC)c3c1O)[C@@H](C)C2.O=C([O-])C(F)(F)F [ANCISTROCLADINIUM B] |  |  | 1.1 mg/L |  |  | 
C[C@@H]1[C@H](O)[C@@H](C)/C=C/C=C/C=C/C=C/C=C/C=C/C=C/[C@H](O[C@@H]2O[C@H](C)[C@@H](O)[C@H](N)[C@@H]2O)C[C@@H]2O[C@](O)(C[C@@H](O)C[C@@H](O)[C@H](O)CC[C@@H](O)C[C@@H](O)CC(=O)O[C@H]1C)C[C@H](O)[C@H]2C(=O)O [AMPHOTERICIN B] |  |  |  |  |  | 0.07 mg/L
CC1CS(=O)(=O)CCN1/N=C/c1ccc([N+](=O)[O-])o1 (centres undefined) [NIFURTIMOX] |  | 3 mg/L |  |  |  | 

Now from value to compound, other results behind:

IC50 (Plasmodium falciparum) | IC50 (Trypanosoma cruzi) | SMILES | IC50 (Leishmania donovani; [2]) | IC50 (Vero) | selectivity ratio [1] | IC50 (Leishmania donovani)
16.5 µM | > 10 µM | O=C1C=C[C@]23Oc4ccc(O)c5c4[C@](CCC5=O)(Oc4cccc1c42)O3 [PREUSSOMERIN EG1] | 0.12 µM | 9 µM | 75 | 
> 10 µM | 18.5 µM | O=C1CCC2(Oc3cccc4cccc(c34)O2)c2cccc(O)c21 [PALMARUMYCIN CP2] | 3.93 µM | 162 µM | 41 | 
> 10 µM | > 10 µM | O=C1CCC2(Oc3cccc4cccc(c34)O2)c2c(O)ccc(O)c21 [PALMARUMYCIN CP17] | 1.34 µM | 174 µM | 130 | 

From ChEMBL document CHEMBL1151709, “Antileishmanial constituents of the Panamanian endophytic fungus Edenia sp” (J Nat Prod, 2008)
